Entries after “also recorded” stand apart in the source; their conditions may differ.
The compounds below were run against T1, ABHD12 (Mus musculus, UniProt Q99LR1) (assay: gel-based competitive ABPP using the FP-Rh probe, mouse brain membrane proteome). Settings: up to 10 μM.
T1 sequence (Q99LR1 1-398): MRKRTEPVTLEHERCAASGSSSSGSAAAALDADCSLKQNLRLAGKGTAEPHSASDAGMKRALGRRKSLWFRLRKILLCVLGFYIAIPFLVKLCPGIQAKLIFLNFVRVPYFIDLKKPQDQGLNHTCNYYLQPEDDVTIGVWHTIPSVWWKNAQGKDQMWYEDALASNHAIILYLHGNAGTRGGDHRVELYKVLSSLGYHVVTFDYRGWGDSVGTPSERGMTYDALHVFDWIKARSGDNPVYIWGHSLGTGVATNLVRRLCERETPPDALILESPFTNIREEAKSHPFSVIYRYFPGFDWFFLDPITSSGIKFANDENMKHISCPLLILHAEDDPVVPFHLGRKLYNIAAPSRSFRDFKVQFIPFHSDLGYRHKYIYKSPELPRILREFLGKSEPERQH
Type: biochemical
How it was run: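 Mouse brain membrane fraction was prepared by dounce homogenization in DPBS, a 1,400 × g clearing spin, and a 16,000 × g spin (45 min, 4 °C). Proteome (1 mg/mL) was pretreated with test compound (20 min rt for (thio)ureas; 45 min 37 °C for carbamates), then labeled with FP-Rh (1 μM final, 45 min, 37 °C). Samples were quenched in SDS loading buffer, separated by SDS-PAGE and read by in-gel fluorescence.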

Row | ABHD12 activity | Compound
1 | negligible ABHD12 activity up to 10 μM | COc1ccc(N2CCN(C(=O)ON3C(=O)C4CN(Cc5ccc(Oc6ccccc6)cc5)CCN4C3=O)CC2)cc1 (stereo not shown) [ABC34]

These compounds were tested against T1, ABHD12 (assay: not given). Settings: 30 mg/kg, i.p., mice.
Type: in vivo
How it was run: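 Test compound was suspended in EtOH/PEG40 1:1 by bath sonication, then diluted with 9 volumes of DPBS (EtOH/PEG40/DPBS 1:1:18). Freshly prepared solution was given i.p. at 10 μL/g body weight. Mice were anesthetized with isoflurane and euthanized by cervical dislocation, and tissues were harvested. Tissue membrane proteomes were labeled with JJH350 (2 μM, 45 min, 37 °C), clicked to rhodamine azide and read by in-gel fluorescence.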

Row | in vivo inhibition of ABHD12 | Compound
2 | only marginal inhibition of ABHD12 | COc1ccc(N2CCN(C(=O)ON3C(=O)C4CN(C(=O)c5ccc(Oc6ccccc6)cc5)CCN4C3=O)CC2)cc1 (stereo not shown) [JJH329, 1,3-Dioxo-7-(4-phenoxybenzoyl)hexahydroimidazo[1,5-a]pyrazine-2(3H)-yl 4-(4-methoxyphenyl)piperazine-1-carboxylate]

The compounds below were run against T2, ABHD12 (Homo sapiens, UniProt Q8N2K0) (assay: lyso-PS hydrolysis). Settings: 17:1 lyso-PS 100 μM.
T2 sequence (Q8N2K0 1-398): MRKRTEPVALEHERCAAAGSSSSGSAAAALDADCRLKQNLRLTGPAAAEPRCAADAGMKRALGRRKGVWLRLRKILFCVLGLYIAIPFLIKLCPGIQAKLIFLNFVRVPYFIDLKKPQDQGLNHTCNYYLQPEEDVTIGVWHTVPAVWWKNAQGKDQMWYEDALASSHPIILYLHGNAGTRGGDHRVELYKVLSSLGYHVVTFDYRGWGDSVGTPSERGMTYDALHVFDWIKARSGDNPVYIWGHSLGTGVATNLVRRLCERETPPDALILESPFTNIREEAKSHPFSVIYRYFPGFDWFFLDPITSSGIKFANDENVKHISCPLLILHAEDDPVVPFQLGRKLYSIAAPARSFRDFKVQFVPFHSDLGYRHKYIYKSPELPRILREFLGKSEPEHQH
Type: biochemical
How it was run: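 Test compound preincubated 20 min at room temperature with ABHD12-overexpressing HEK293T membrane (0.25 mg/mL) in DPBS. 17:1 lyso-PS added (100 μM final) and run 30 min at 37 °C. Quench: 2:1 CHCl3/MeOH containing 1 nmol 15:0 FFA internal standard. Organic phase analysed by LC-MS, ESI negative mode, SIM at m/z 267.20 (17:1 FFA product) and 241.20 (15:0 FFA).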

Row | Compound | ABHD12 inhibitory activity, lyso-PS substrate assay
3 | Cc1cnc(N2CCN(NC(=S)Nc3cccnc3)CC2)c(Cl)c1 [DO127] | did not show any ABHD12 inhibitory activity

What follows are compounds tested against T2, ABHD12 (assay: not given). Settings: FP-Rh probe 1 μM.
Type: biochemical

Row | Compound | time-dependent inhibition of ABHD12
4 | FC(F)(F)c1cnc(N2CCC(NC(=S)Nc3cccnc3)CC2)c(Cl)c1 [DO130] | did not show time-dependent inhibition of ABHD12

Each compound was assayed against T1, ABHD12 (assay: gel-based ABPP of mouse brain membrane proteome using the JJH350 probe). Settings: JJH350 probe; SAR statements.
Type: biochemical
How it was run: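 Mouse brain was dounce-homogenized in DPBS, cleared at 1,400 × g (3 min, 4 °C) and spun at 16,000 × g (45 min, 4 °C); the membrane pellet was washed and resuspended. Proteome (1 mg/mL) was pretreated with test compound (20 min rt for (thio)ureas; 45 min 37 °C for carbamates), then labeled with JJH350 (2 μM final, 45 min, 37 °C).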

Row | Compound | ABHD12 inhibitory activity, gel-based ABPP
5 | FC(F)(F)Oc1ccc(Oc2ccnc(N3CCC[C@H](NC(=S)Nc4cccnc4)C3)c2Cl)c(Cl)c1 [(S)-DO271] | less active than (R)-DO271
6 | Cc1cnc(N2CCN(NC(=S)Nc3cccnc3)CC2)c(Cl)c1 [DO127] | did not show any ABHD12 inhibitory activity
7 | Cc1cnc(N2CCC(NC(=S)Nc3cccnc3)CC2)c(Cl)c1 [DO129, N-3-Pyridyl-N’-[1-{3-chloro-5-(methyl)pyridin-2-yl}piperidin-4-yl]thiourea] | exhibited ABHD12 inhibitory activity
8 | FC(F)(F)c1cnc(N2CCC(NC(=S)Nc3cccnc3)CC2)c(Cl)c1 [DO130] | ABHD12 inhibitory activity as commercial AW01275
9 | O=C(Nc1cccnc1)NC1CCN(c2ncc(C(F)(F)F)cc2Cl)CC1 [compound 8] | substantial loss in activity
10 | FC(F)(F)c1cnc(N2CCC(NC(=S)Nc3ccccc3)CC2)c(Cl)c1 [compound 12] | retained some ABHD12 inhibitory activity, albeit slightly lower than that of DO130
11 | FC(F)(F)c1cnc(N2CCCC(NC(=S)Nc3cccnc3)C2)c(Cl)c1 (stereo not shown) [compound 13, N-3-Pyridyl-N’-[1-{3-chloro-5-(trifluoromethyl)pyridin-2-yl}piperidin-3-yl]thiourea] | abolished ABHD12 inhibitory activity; also recorded: dramatically reduced ABHD12 inhibitory activity
12 | FC(F)(F)c1cnc(N2C3CCC2CC(NC(=S)Nc2cccnc2)C3)c(Cl)c1 (stereo not shown) [compound 21] | impaired ABHD12 activity relative to DO130
13 | FC(F)(F)c1ccnc(N2CCC(NC(=S)Nc3cccnc3)CC2)c1 [compound 24] | first sub-micromolar inhibitors in this series
14 | FC(F)(F)c1cccc(N2CCC(NC(=S)Nc3cccnc3)CC2)n1 [compound 26] | first sub-micromolar inhibitors in this series

Next, values leading:

Row | ABHD12 inhibitory activity, gel-based ABPP | Compound
15 | diminished potency towards ABHD12 | COc1ccc(NC(=S)NC2CCN(c3ncc(C(F)(F)F)cc3Cl)CC2)cn1 [compound 9, N-{6-(methoxy)Pyridin-3-yl}-N’-[1-{3-chloro-5-(trifluoromethyl)pyridin-2-yl}piperidin-4-yl]thiourea]
16 | diminished potency towards ABHD12 | FC(F)(F)c1cnc(N2CCC(NC(=S)Nc3cnc4ccccc4c3)CC2)c(Cl)c1 [compound 10]
17 | diminished potency towards ABHD12 | FC(F)(F)c1cnc(N2CCC(NC(=S)N3CCCc4ccccc43)CC2)c(Cl)c1 [compound 11]
18 | near-complete loss | FC(F)(F)c1cnc(N2CCC(NC(=S)Nc3cccnc3)C2)c(Cl)c1 (stereo not shown) [compound 14]
19 | substantial reductions | FC(F)(F)c1cnc(N2CCCC(NC(=S)Nc3cccnc3)CC2)c(Cl)c1 (stereo not shown) [compound 15]
20 | weakened ABHD12 activity | CN(C(=S)Nc1cccnc1)C1CCN(c2ncc(C(F)(F)F)cc2Cl)CC1 [compound 20]
21 | abolished ABHD12 activity up to 5 μM | S=C(Nc1cccnc1)NC1CCN(c2ncccc2Cl)CC1 [compound 22]
22 | only a small loss in potency | FC(F)(F)c1ccc(N2CCC(NC(=S)Nc3cccnc3)CC2)nc1 [compound 23]
23 | even more deleterious effect | COc1ccnc(N2CCC(NC(=S)Nc3cccnc3)CC2)c1 [compound 31]
24 | increased potency | Fc1ccc(Oc2ccnc(N3CCC(NC(=S)Nc4cccnc4)CC3)c2)cc1 [compound 37]
25 | increased potency | FC(F)(F)Oc1ccc(Oc2ccnc(N3CCC(NC(=S)Nc4cccnc4)CC3)c2)cc1 [compound 38]
26 | did not alter potency | Cc1c(Oc2ccc(OC(F)(F)F)cc2)ccnc1N1CCC(NC(=S)Nc2cccnc2)CC1 [compound 40, N-3-Pyridyl-N’-(1-[3-methyl-4-{4-(trifluoromethoxy)phenoxy}pyridine-2-yl]piperidin-4-yl)thiourea]
27 | reduced ABHD12 inhibitory activity | N#Cc1c(Oc2ccc(OC(F)(F)F)cc2)ccnc1N1CCC(NC(=S)Nc2cccnc2)CC1 [compound 41]
28 | reduced ABHD12 inhibitory activity | FC(F)(F)Oc1ccc(Oc2ccnc(N3CCC(NC(=S)Nc4cccnc4)CC3)c2C(F)(F)F)cc1 [compound 42]

Same assay, conditions: compared to 28 or 38

Row | increase in ABHD12 inhibitory activity | Compound
29 | > 10 fold | FC(F)(F)Oc1ccc(Oc2ccnc(N3CCC(NC(=S)Nc4cccnc4)CC3)c2Cl)cc1 [compound 39]

Same assay, conditions: compared to DO264

Row | reduction in potency for ABHD12 inhibition | Compound
30 | ~ 10,000 fold | FC(F)(F)Oc1ccc(Oc2ccnc(N3CCCC(NC(=S)Nc4cccnc4)C3)c2Cl)c(Cl)c1 (racemic) [(S,R)-DO271]

Same assay, conditions: relative to 39

Row | lower potency of regioisomers | Compound
31 | 3–4 fold | FC(F)(F)Oc1cccc(Oc2ccnc(N3CCC(NC(=S)Nc4cccnc4)CC3)c2Cl)c1 [compound 43]
32 | 3–4 fold | FC(F)(F)Oc1ccccc1Oc1ccnc(N2CCC(NC(=S)Nc3cccnc3)CC2)c1Cl [compound 44]

Same assay, conditions: relative to the 4-CF3 analogue

Row | decrease in ABHD12 inhibitory activity on substituting the 4-CF3 group | Compound
33 | ~ 3 fold | S=C(Nc1cccnc1)NC1CCN(c2cc(Cl)ccn2)CC1 [compound 30]

These compounds were tested on serine hydrolases (assay: selectivity by gel-based ABPP with FP-Rh in mouse brain proteome). Settings: FP-Rh probe.
Type: biochemical
How it was run: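 Mouse brain homogenised in DPBS and cleared at 1,400 × g. Membranes pelleted at 16,000 × g (45 min, 4 °C) and resuspended in DPBS; used at 1 mg/mL. Test compound pretreatment: (thio)ureas 20 min at room temperature, NHH-carbamates 45 min at 37 °C. FP-Rh labelling (1 μM final) 45 min at 37 °C. Readout: 10% SDS-PAGE, in-gel fluorescence, band intensities quantified.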

Row | Compound | selectivity / off-targets among serine hydrolases
34 | COc1ccc(N2CCN(C(=O)ON3C(=O)C4CN(C(=O)c5ccc(Oc6ccccc6)cc5)CCN4C3=O)CC2)cc1 (stereo not shown) [JJH329, 1,3-Dioxo-7-(4-phenoxybenzoyl)hexahydroimidazo[1,5-a]pyrazine-2(3H)-yl 4-(4-methoxyphenyl)piperazine-1-carboxylate] | ABHD6 was observed as the only off-target
